SMILES strings stand for the structures. Activity calls are given as the source filed them. The rule behind the calls is not given here.

Test [1] addresses T1, Inhibitor of nuclear factor kappa-B kinase subunit alpha (Homo sapiens) (UniProt O15111).
T1 sequence (whole entry): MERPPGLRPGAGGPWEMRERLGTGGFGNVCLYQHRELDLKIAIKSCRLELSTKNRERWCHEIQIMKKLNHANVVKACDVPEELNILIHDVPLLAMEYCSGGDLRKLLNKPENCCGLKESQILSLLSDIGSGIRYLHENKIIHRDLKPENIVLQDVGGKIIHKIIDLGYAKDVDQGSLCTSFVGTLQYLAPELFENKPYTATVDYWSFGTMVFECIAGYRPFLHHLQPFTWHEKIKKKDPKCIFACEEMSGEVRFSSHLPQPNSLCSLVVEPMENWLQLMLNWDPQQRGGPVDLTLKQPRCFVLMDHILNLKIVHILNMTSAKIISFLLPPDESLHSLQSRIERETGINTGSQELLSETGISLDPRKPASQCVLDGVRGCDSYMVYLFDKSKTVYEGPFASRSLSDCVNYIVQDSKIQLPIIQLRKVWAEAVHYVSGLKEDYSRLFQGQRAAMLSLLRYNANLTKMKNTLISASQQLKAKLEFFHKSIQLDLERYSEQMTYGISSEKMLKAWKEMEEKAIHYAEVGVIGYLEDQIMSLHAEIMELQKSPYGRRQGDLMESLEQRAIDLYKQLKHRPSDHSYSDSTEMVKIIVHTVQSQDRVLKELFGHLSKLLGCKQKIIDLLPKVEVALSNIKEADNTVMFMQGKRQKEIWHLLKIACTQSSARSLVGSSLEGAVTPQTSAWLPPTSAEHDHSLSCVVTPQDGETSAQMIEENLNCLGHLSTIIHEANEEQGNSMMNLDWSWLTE
Nature of the test: Induction of IKKalpha phosphorylation at S176/180 residues in TNFalpha-stimulated human Jurkat cells at 10 uM preincubated for 60 mins followed by TNFalpha-stimulation for 20 mins by immunoblot analysis. It is filed as cell-based. The method in brief: (§1)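 Jurkat E6.1 cells in X-VIVO 15 with 10% FBS, passages 5–10, were pretreated 60 min with 10 µM compound (DMSO vehicle), then stimulated 20 min with TNFα 15 ng/mL. Lysates were made with protease and phosphatase inhibitors, 20 µg/lane was run on 12% SDS-PAGE, and IKKα/IKKβ phosphorylation was detected by immunoblot with ECL. Three independent experiments were run.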
In general terms: A western blot detects proteins with antibodies after separation by electrophoresis.

Test [2] has as its target Inhibitor of NF-kappa-B kinase (IKK) (Homo sapiens) (UniProt O14920+O15111+Q9Y6K9). Nature of the test: Inhibition of IKKbeta/IKKalpha/NEMO complex immunoprecipated from TNFalpha-stimulated human Jurkat cells at 100 uM relative to control.
The target of test [3] is T2, Inhibitor of nuclear factor kappa-B kinase subunit beta (Homo sapiens) (UniProt O14920).
T2 sequence (whole entry): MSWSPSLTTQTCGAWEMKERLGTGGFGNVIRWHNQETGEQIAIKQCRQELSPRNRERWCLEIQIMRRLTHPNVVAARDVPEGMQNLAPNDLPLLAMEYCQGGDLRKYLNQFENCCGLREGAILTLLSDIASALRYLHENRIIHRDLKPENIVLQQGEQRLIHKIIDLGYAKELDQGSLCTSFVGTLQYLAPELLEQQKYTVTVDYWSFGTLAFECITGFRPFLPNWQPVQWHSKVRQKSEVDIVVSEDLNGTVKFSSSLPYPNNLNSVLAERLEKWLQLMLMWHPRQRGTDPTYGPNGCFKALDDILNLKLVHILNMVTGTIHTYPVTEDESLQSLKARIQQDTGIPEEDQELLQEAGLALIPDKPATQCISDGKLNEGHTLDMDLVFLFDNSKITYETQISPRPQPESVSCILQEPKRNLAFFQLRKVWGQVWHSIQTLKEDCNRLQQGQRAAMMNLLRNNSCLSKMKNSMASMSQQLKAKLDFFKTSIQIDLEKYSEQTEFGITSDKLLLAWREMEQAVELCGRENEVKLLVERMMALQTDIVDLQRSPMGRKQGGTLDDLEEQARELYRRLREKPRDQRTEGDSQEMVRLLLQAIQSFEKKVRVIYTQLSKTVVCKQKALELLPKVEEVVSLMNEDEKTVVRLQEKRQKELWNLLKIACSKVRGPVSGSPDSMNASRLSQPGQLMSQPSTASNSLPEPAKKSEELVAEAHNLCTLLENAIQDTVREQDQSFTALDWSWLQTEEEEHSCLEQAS
Nature of the test: Induction of IKKbeta phosphorylation at S177/181 residues in TNFalpha-stimulated human Jurkat cells at 10 uM preincubated for 60 mins followed by TNFalpha-stimulation for 20 mins by immunoblot analysis. Format: cell-based. The method in brief:
as §1

Test [4] is filed under the species Homo sapiens. As to the kind of experiment: Inhibition of canonical NF-kB signaling pathway in human THP1 cells assessed as reduction in LPS-induced IkBalpha degradation preincubated for 60 mins followed by LPS addition measured after 30 mins by immunoblot analysis. It is filed as cell-based. The method in brief:
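THP-1 cells in RPMI-1640 with 10% FBS. Cells exposed 60 min to compound, then 30 min to LPS 1 µg/mL. Lysates immunoblotted at 20 µg/lane for IκBα and β-actin, with ECL detection. Band signals normalized as % of control; apparent IC50 by non-linear regression; mean ± SD of three independent experiments.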

Take `O=C(Nc1cc(C(F)(F)F)cc(C(F)(F)F)c1)c1cc(Cl)ccc1O` [IMD-0354]: the outcome in test [1] and in test [3] was Active. The same compound had an inhibition in test [2] of 40%.

As to `O=C(Nc1cc(C(F)(F)F)cc(C(F)(F)F)c1)c1nsnc1O`, in test [4], the inhibition entry is “Dose-dependent effect”.

What is called inhibition is the share of the control response that was lost under treatment.
